From PubChem BioAssay
Sampled rows, rich in hits. Any-hit rate of the full collection: about 2.9%.
dFosB act-1 – activators of mouse delta FosB homodimer. purified delta FosB, TAMRA-CDK5 oligo fluorescence polarization; percent of positive-control signal above neutral wells. activation, % at 25 µM. actives 0.99% (n = 340,000);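 active = mean activation above about 17%, with every replicate also reaching it, limit read from the data, passing the limit was not always enough; inconclusive = only one of the two conditions met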
PAX8 reporter – inhibitors of PAX8 transcriptional activity in RMG-I cells | RMG-I TPO-luciferase reporter, SteadyGlo, 24 h | inhibition, % at 12.6 µM | actives 1.2% (n = 360,000);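 active = mean replicate inhibition at least 60% with every replicate also reaching 60%; inconclusive = only one of the two criteria is met; inactive = mean below 60% and not all replicates reaching 60%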;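 also: luciferase light reporting Pax8 driven TPO promoter activity; plate controls were median of neutral control wells for no effect and mitoxantrone controls for full effect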
CDK5 inh – inhibitors of human CDK5/p35 kinase. Recombinant CDK5/p35, ADP-Glo luminescence, 60 min. actives 0.01% (n = 330,000). inhibition, % at 10 µM;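 active = highest replicate inhibition of at least 50% and at least 75% of replicates reaching 50%; inconclusive = only one of the two criteria met; inactive = both criteria failed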;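 also: plate controls were DMSO neutral control for no effect and GW8510 at 10 µM for full effect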
Target sequence (Q00535 whole entry, looked up): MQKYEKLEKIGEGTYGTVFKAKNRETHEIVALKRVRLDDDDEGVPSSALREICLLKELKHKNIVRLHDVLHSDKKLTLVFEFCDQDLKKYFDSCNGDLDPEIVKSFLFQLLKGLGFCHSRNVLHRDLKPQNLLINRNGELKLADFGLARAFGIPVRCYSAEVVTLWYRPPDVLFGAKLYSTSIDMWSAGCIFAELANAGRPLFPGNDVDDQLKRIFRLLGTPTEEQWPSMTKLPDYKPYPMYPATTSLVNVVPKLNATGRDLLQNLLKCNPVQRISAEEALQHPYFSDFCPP
Target sequence (Q15078 whole entry, looked up): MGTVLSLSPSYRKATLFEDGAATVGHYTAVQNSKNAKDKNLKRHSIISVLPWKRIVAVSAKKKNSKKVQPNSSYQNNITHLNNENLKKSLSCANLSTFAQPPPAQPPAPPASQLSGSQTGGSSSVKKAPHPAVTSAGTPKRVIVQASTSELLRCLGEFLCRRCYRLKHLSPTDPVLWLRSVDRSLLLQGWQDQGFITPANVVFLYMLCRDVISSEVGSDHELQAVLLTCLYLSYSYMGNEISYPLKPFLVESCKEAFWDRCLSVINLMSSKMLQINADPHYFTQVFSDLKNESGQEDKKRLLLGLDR
GSIS activator – primary screen for activators of insulin secretion dependent on glucose, INS-1E cells, GLuc reporter luminescence. INS-1E GLuc reporter insulin secretion, 2-3 h. activation, % at 16.6 µM. actives 0.61% (n = 370,000);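 active = lowest replicate activation of at least 40%, so every replicate reaches that level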;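 also: 0% = median of neutral control wells and 100% = median of IBMX positive control wells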
Env fusion inh – inhibitors of HIV Env-mediated cell fusion. HeLa-JRFL Env/CEM21 cell fusion, luciferase. actives 1.1% (n = 360,000). inhibition, % at 12.3 µM;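 active = mean replicate inhibition score of at least 50 and every replicate individually at or above 50; inconclusive = only one of the two criteria met; inactive = mean below 50 and not all replicates reaching 50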;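 also: 0% = plate neutral controls and 100% = maraviroc near 300 nM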
Cneo AK release – causes C. neoformans cell lysis; lysis activity, % at 15 µM; AID 651654; adenylate kinase release luminescence, 4 h; normalised: neutral wells 0, clomiphene wells 100; actives 0.2% (n = 360,000);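 active = mean lysis activity across replicates of at least 80%, whatever share of replicates individually reach that level; inactive = mean lysis activity below 80%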
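Schedule: static 4 h at 37 °C with compound, 1 h detection; system: C. neoformans cells; benchmarks: Clomiphene as positive control; buffer or medium: fresh YPD medium; measure: luminescence rise reflecting yeast cell lysis; measured by: luminescent adenylate kinase detection reagent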
dFosB act-2 – activators of mouse delta FosB homodimer DNA binding; shares compounds with dFosB act-1; purified delta FosB, TAMRA-CDK5 oligo fluorescence polarization; normalised: neutral wells 0, positive control 100; activation, % at 24.9 µM; 2,400 tested, under 10 active; AID 588690;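 active = highest replicate activation at or above 34% and every replicate reaching that threshold; inconclusive = meets only one of the two criteria; inactive = meets neither criterion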;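 also: higher polarization means more probe DNA bound by delta FosB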
The depositor's hits bear a star; ? = inconclusive; nt = not tested or not shown; [ ] = remark or other dose.

SMILES	dFosB act-1	PAX8 reporter	CDK5 inh	GSIS activator	Env fusion inh	Cneo AK release	dFosB act-2
COC(=O)c1c(-c2ccccc2)noc1C	0	1	0	-2	-9	nt	nt
Cc1nn(C)cc1/C=N/NC(=S)Nc1ccc(Cl)cc1Cl	34*	-4	1	-9	-3	3	5
CO[C@@H](C(=O)N(C)C[C@H]1OCc2ccccc2-c2c(n(C)c3ccccc23)C(=O)N([C@H](C)CO)C[C@@H]1C)c1ccccc1	nt	-20	nt	-20	34[16.7 µM]	-2	nt
CCOc1ccc(-c2nnn(CC(=O)NCc3ccc(F)cc3)n2)cc1OCC	41*	nt	1	14	nt	1	-5
CN1C(=O)c2cc(NS(C)(=O)=O)ccc2OC[C@H]2O[C@@H](CC(=O)O)CC[C@@H]21	nt	-1	nt	6	nt	5	nt
CCOc1ccccc1NC(=O)Cn1nnc(C(=O)NCc2ccco2)c1N	28*	nt	0	nt	nt	-7	4
COc1ccc([C@H]2C/C=C\C[C@@H](c3cccc(Cl)c3)NC(=O)[C@H](c3ccccc3)CC(=O)N2)c(OC)c1	nt	nt	nt	1	nt	nt	nt
O=C(N/N=C/c1ccccc1Cl)c1ccncc1	1	-12	0	9	0	1	nt
C#CCOCCOCCOCCNc1nc(N2CCN(C(=O)[C@H]([C@@H](C)CC)n3cc([C@@H](N)Cc4ccc(O)cc4)nn3)CC2)nc(N2CCN(C(=O)[C@H](CCCCN)n3cc([C@@H](N)C(C)CC)nn3)CC2)n1 (stereo not given in full)	23*	nt	-1	nt	nt	4	4
O=S(=O)(c1ccc(Br)cc1)N1CCN(c2ccc3nnc(-c4ccccc4)n3n2)CC1	38*	6	-3	-3	1	-2	0
O=C(NNC(=O)c1sc2cccc(Cl)c2c1Cl)Nc1ccccc1	76*	nt	-1	-3	nt	3	0
COc1ccc(N(C(=O)c2ccco2)C(C(=O)NC2CCCCC2)c2cccs2)cc1OC (stereo not given)	-1	nt	0	nt	nt	nt	nt
CC(C)c1ccc(OC(=O)c2cccc(S(=O)(=O)N3CCN(C)CC3)c2)cc1	-3	-17	0	-33	14	-1	nt
C[C@@H]1CCCCO[C@@H](CN(C)S(=O)(=O)c2cn(C)cn2)[C@H](C)CN([C@H](C)CO)C(=O)c2cc(NC(=O)Cc3ccccc3)ccc2O1	nt	-16	nt	2	-7[16.7 µM]	-33	nt
COc1ccc2nc(NC(=O)Cn3cnc4ccccc4c3=O)sc2c1	31*	-36	0	28	1	-2	2
CO[C@H](C(=O)N(C)C[C@@H]1OCc2ccccc2-c2c(n(C)c3ccccc23)C(=O)N([C@H](C)CO)C[C@H]1C)c1ccccc1	nt	7	nt	-20	-5[16.7 µM]	nt	nt
COc1ccc(COCC(O)CN2CCC(CN3C(=O)c4cccc5cccc(c45)C3=O)CC2)cc1OC (stereo not given)	28*	14	-1	5	-14	nt	5
O=C(C[C@@H]1C/C=C\C[C@@H](Cc2ccc(F)cc2)C(=O)OC[C@@H](Cc2ccccc2)NC1=O)N[C@H](CO)Cc1ccccc1	32*	9	0	12	10	-2	5
CCN(CC)CCNC(=O)CCc1c(C)nc2c(c(C)nn2-c2ccc(C)c(C)c2)c1C	20*	-6	-1	5	10	3	1
COc1ccccc1/C=C1\SC(=O)N(CCC(=O)NNC(=O)c2ccccc2Cl)C1=O	21*	-18	0	nt	-45	0	2
Cc1ccccc1C(=O)Nc1ccc(N2CCCC2)cc1	-1	-42	-2	-10	-24	0	nt
Cc1ccc(S(=O)(=O)Nc2ccc3c(c2)C(=O)N([C@@H](C)CO)C[C@H](C)[C@H](CN(C)C(=O)Cc2ccccc2)OCCCC[C@@H](C)O3)cc1	nt	1	nt	-28	-40[16.7 µM]	17	nt
CC(C)NC(=O)N(C)C[C@H]1Oc2ncc(C#Cc3ccccc3F)cc2C(=O)N([C@@H](C)CO)C[C@@H]1C	nt	nt	nt	1	-4[16.7 µM]	1	nt
C=CCC(Nc1ccccc1)C12C=CC(O1)C(C(=O)OC)=C2C(=O)OC (stereo not given)	-2	nt	1	-35	nt	1	nt
COc1cccc(Nc2nc(N)c([N+](=O)[O-])c(NCc3ccccc3)n2)c1	51*	20	2	0	46	-6	-1
SMILES	dFosB act-1	PAX8 reporter	CDK5 inh	GSIS activator	Env fusion inh	Cneo AK release	dFosB act-2
N#CC1=C(N)Oc2n[nH]c(-c3ccccc3)c2C1c1cccnc1 (stereo not given)	-11	4	2	nt	-20	0	nt
C[C@@H]1CN([C@@H](C)CO)C(=O)c2cc(NS(=O)(=O)c3ccc(Cl)cc3)ccc2O[C@@H](C)CCCCO[C@H]1CN(C)S(=O)(=O)c1ccc(Cl)cc1	nt	-4	nt	4	-127[16.7 µM]	5	nt
O=C(Nc1ccc2oc(-c3ccccc3)nc2c1)c1ccc2c(c1)OCCO2	42*	-65	-3	nt	-33	-3	3
Cc1ccc(C2(C(F)(F)F)NC(=O)N3C(=C2C#N)Nc2ccccc23)cc1 (stereo not given)	23*	3	1	nt	-183	0	6
NC1=NC2(CCC(c3ccccc3)CC2)n2c(nc3ccccc32)N1 (stereo not given)	34*	nt	2	nt	nt	0	2
COc1ccc(CN(C)C[C@@H]2OCCCC[C@H](C)Oc3ccc(NC(=O)c4ccccc4)cc3C(=O)N([C@@H](C)CO)C[C@H]2C)cc1	nt	-13	nt	-21	-3[16.7 µM]	-1	nt
N#Cc1cccc(-c2ccc(C3[C@@H]4CN(S(=O)(=O)c5cccc(Cl)c5)C[C@H]3N4)cc2)c1 (stereo not given in full)	nt	nt	nt	-30	nt	nt	nt
